# Laboratory results: ChEMBL document CHEMBL4257484, “Membrane-active antimicrobial poly(amino-modified alkyl) β-cyclodextrins synthesized via click reactions” (Medchemcomm, 2018)
# How the values were obtained:
# Escherichia coli = experiment: Antibacterial activity against drug-sensitive Escherichia coli K-12 W3110 after 20 hrs by liquid microdilution method; type: functional; conditions: K-12 substr. W3110, 20 h
# Outline: (§1)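 Two-fold serial dilutions of compound in Mueller–Hinton broth, inoculated with 1 × 10^4 cells and cultured at 37 °C for 20 h in microtiter wells.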
# Enterococcus faecalis [1] = experiment: Antibacterial activity against vancomycin-resistant Enterococcus faecalis MS29016 after 18 to 20 hrs by agar dilution method; type: functional
# Outline: (§2)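 Agar dilution per CLSI. Overnight broth cultures were diluted 100-fold, and one loopful (about 10^5 to 10^4 CFU) was spotted onto agar plates containing the CD. Growth was scored after 18–20 h at 37 °C. MIC values are in µM.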
# [2] = Hemolytic activity in rabbit RBC at 5 uM after 20 mins relative to control; type: ADME, cell-based, Oryctolagus cuniculus, Erythrocyte; conditions: rabbit red blood cells (erythrocytes), read-out: Activity
# Outline: (§3)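 Rabbit erythrocytes suspended in 150 mM NaCl/10 mM Hepes-NaOH, pH 7.4, at 0.5% hematocrit (final) and incubated with compound at 37 °C. The table footnote gives 20 min; the methods section gives 30 min. Hemolysis was read as absorbance at 540 nm, with 50 µM lysolecithin defining 100% hemolysis.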
# Pseudomonas aeruginosa = experiment: Antibacterial activity against drug-sensitive Pseudomonas aeruginosa PAO1 after 20 hrs by liquid microdilution method; type: functional; conditions: PAO1, 20 h; outline: as §1
# [3] = Hemolytic activity in rabbit RBC at 2 uM after 20 mins relative to control; type: ADME, cell-based, Oryctolagus cuniculus, Erythrocyte; conditions: rabbit red blood cells (erythrocytes), read-out: Activity; outline: as §3
# Staphylococcus aureus [4] = experiment: Antibacterial activity against methicillin-sensitive Staphylococcus aureus FDA 209P after 20 hrs by liquid microdilution method; type: functional; outline: as §1
# [5] = Hemolytic activity in rabbit RBC at 1 uM after 20 mins relative to control; type: ADME, cell-based, Oryctolagus cuniculus, Erythrocyte; conditions: rabbit red blood cells (erythrocytes), read-out: Activity; outline: as §3
# Enterococcus faecium = experiment: Antibacterial activity against drug-resistant Enterococcus faecium MS29120 after 18 to 20 hrs by agar dilution method; type: functional; outline: as §2
# [6] = Hemolytic activity in rabbit RBC at 20 uM after 20 mins relative to control; type: ADME, cell-based, Oryctolagus cuniculus, Erythrocyte; conditions: rabbit red blood cells (erythrocytes), read-out: Activity; outline: as §3
# Staphylococcus aureus [7] = experiment: Antibacterial activity against methicillin-resistant Staphylococcus aureus MS29202 after 18 to 20 hrs by agar dilution method; type: functional; outline: as §2
# Enterococcus faecalis [8] = experiment: Antibacterial activity against drug-resistant Enterococcus faecalis MS29030 after 18 to 20 hrs by agar dilution method; type: functional; outline: as §2
# Salmonella typhimurium = experiment: Antibacterial activity against drug-sensitive Salmonella typhimurium LT2 after 20 hrs by liquid microdilution method; type: functional, Salmonella enterica subsp. enterica serovar Typhimurium; conditions: Salmonella enterica, LT2, 20 h; outline: as §1
# [9] = Hemolytic activity in rabbit RBC at 50 uM after 20 mins relative to control; type: ADME, cell-based, Oryctolagus cuniculus, Erythrocyte; conditions: rabbit red blood cells (erythrocytes), read-out: Activity; outline: as §3
# Streptococcus agalactiae = experiment: Antibacterial activity against drug-resistant Streptococcus agalactiae B1 after 18 to 20 hrs by agar dilution method; type: functional; outline: as §2
# [10] = Hemolytic activity in rabbit RBC at 10 uM after 20 mins relative to control; type: ADME, cell-based, Oryctolagus cuniculus, Erythrocyte; conditions: rabbit red blood cells (erythrocytes), read-out: Activity; outline: as §3
# Bacillus subtilis = experiment: Antibacterial activity against drug-sensitive Bacillus subtilis 168 after 20 hrs by liquid microdilution method; type: functional; conditions: subsp. subtilis str. 168, 20 h; outline: as §1
# [11] = Lipophilicity, log P of the compound; type: physicochemical; conditions: octanol/water
SMILES,MIC (Escherichia coli),MIC (Enterococcus faecalis [1]),"hemolysis at 20 min, 5 µM [2]",MIC (Pseudomonas aeruginosa),"hemolysis at 20 min, 2 µM [3]",MIC (Staphylococcus aureus [4]),"hemolysis at 20 min, 1 µM [5]",MIC (Enterococcus faecium),"hemolysis at 20 min, 20 µM [6]",MIC (Staphylococcus aureus [7]),MIC (Enterococcus faecalis [8]),MIC (Salmonella typhimurium),"hemolysis at 20 min, 50 µM [9]",MIC (Streptococcus agalactiae),"hemolysis at 20 min, 10 µM [10]",MIC (Bacillus subtilis),logP [11]
CCCCCCC(N)c1cn(C[C@H]2O[C@@H]3O[C@H]4[C@H](O)[C@@H](O)[C@@H](O[C@H]5[C@H](O)[C@@H](O)[C@@H](O[C@H]6[C@H](O)[C@@H](O)[C@@H](O[C@H]7[C@H](O)[C@@H](O)[C@@H](O[C@H]8[C@H](O)[C@@H](O)[C@@H](O[C@H]9[C@H](O)[C@@H](O)[C@@H](O[C@H]2[C@H](O)[C@H]3O)O[C@@H]9Cn2cc(C(N)CCCCCC)nn2)O[C@@H]8Cn2cc(C(N)CCCCCC)nn2)O[C@@H]7Cn2cc(C(N)CCCCCC)nn2)O[C@@H]6Cn2cc(C(N)CCCCCC)nn2)O[C@@H]5Cn2cc(C(N)CCCCCC)nn2)O[C@@H]4Cn2cc(C(N)CCCCCC)nn2)nn1 (some centres not stated),10 µM,21 µM,101%,21 µM,37%,3 to 10 µM,10%,21 µM,113%,10 µM,42 µM,10 µM,118%,10 µM,109%,5 µM,-0.18
NC(CC1CCCCC1)c1cn(C[C@H]2O[C@@H]3O[C@H]4[C@H](O)[C@@H](O)[C@@H](O[C@H]5[C@H](O)[C@@H](O)[C@@H](O[C@H]6[C@H](O)[C@@H](O)[C@@H](O[C@H]7[C@H](O)[C@@H](O)[C@@H](O[C@H]8[C@H](O)[C@@H](O)[C@@H](O[C@H]9[C@H](O)[C@@H](O)[C@@H](O[C@H]2[C@H](O)[C@H]3O)O[C@@H]9Cn2cc(C(N)CC3CCCCC3)nn2)O[C@@H]8Cn2cc(C(N)CC3CCCCC3)nn2)O[C@@H]7Cn2cc(C(N)CC3CCCCC3)nn2)O[C@@H]6Cn2cc(C(N)CC3CCCCC3)nn2)O[C@@H]5Cn2cc(C(N)CC3CCCCC3)nn2)O[C@@H]4Cn2cc(C(N)CC3CCCCC3)nn2)nn1 (some centres not stated),10 µM,20 µM,89%,20 µM,31%,10 µM,13%,20 µM,117%,20 µM,40 µM,10 µM,118%,20 µM,107%,3 µM,-0.35
NC(CCc1ccccc1)c1cn(C[C@H]2O[C@@H]3O[C@H]4[C@H](O)[C@@H](O)[C@@H](O[C@H]5[C@H](O)[C@@H](O)[C@@H](O[C@H]6[C@H](O)[C@@H](O)[C@@H](O[C@H]7[C@H](O)[C@@H](O)[C@@H](O[C@H]8[C@H](O)[C@@H](O)[C@@H](O[C@H]9[C@H](O)[C@@H](O)[C@@H](O[C@H]2[C@H](O)[C@H]3O)O[C@@H]9Cn2cc(C(N)CCc3ccccc3)nn2)O[C@@H]8Cn2cc(C(N)CCc3ccccc3)nn2)O[C@@H]7Cn2cc(C(N)CCc3ccccc3)nn2)O[C@@H]6Cn2cc(C(N)CCc3ccccc3)nn2)O[C@@H]5Cn2cc(C(N)CCc3ccccc3)nn2)O[C@@H]4Cn2cc(C(N)CCc3ccccc3)nn2)nn1 (some centres not stated),20 µM,40 µM,17%,> 40 µM,6%,20 µM,4%,20 µM,94%,20 µM,40 µM,> 40 µM,113%,20 µM,47%,5 µM,-0.25
CCC(CC)CNCc1cn(C[C@H]2O[C@@H]3O[C@H]4[C@H](O)[C@@H](O)[C@@H](O[C@H]5[C@H](O)[C@@H](O)[C@@H](O[C@H]6[C@H](O)[C@@H](O)[C@@H](O[C@H]7[C@H](O)[C@@H](O)[C@@H](O[C@H]8[C@H](O)[C@@H](O)[C@@H](O[C@H]9[C@H](O)[C@@H](O)[C@@H](O[C@H]2[C@H](O)[C@H]3O)O[C@@H]9Cn2cc(CNCC(CC)CC)nn2)O[C@@H]8Cn2cc(CNCC(CC)CC)nn2)O[C@@H]7Cn2cc(CNCC(CC)CC)nn2)O[C@@H]6Cn2cc(CNCC(CC)CC)nn2)O[C@@H]5Cn2cc(CNCC(CC)CC)nn2)O[C@@H]4Cn2cc(CNCC(CC)CC)nn2)nn1,10 µM,21 µM,3%,42 µM,1%,3 to 5 µM,5%,10 µM,8%,21 µM,> 42 µM,42 µM,12%,3 µM,8%,3 µM,-0.08
NC(Cc1ccccc1)c1cn(C[C@H]2O[C@@H]3O[C@H]4[C@H](O)[C@@H](O)[C@@H](O[C@H]5[C@H](O)[C@@H](O)[C@@H](O[C@H]6[C@H](O)[C@@H](O)[C@@H](O[C@H]7[C@H](O)[C@@H](O)[C@@H](O[C@H]8[C@H](O)[C@@H](O)[C@@H](O[C@H]9[C@H](O)[C@@H](O)[C@@H](O[C@H]2[C@H](O)[C@H]3O)O[C@@H]9Cn2cc(C(N)Cc3ccccc3)nn2)O[C@@H]8Cn2cc(C(N)Cc3ccccc3)nn2)O[C@@H]7Cn2cc(C(N)Cc3ccccc3)nn2)O[C@@H]6Cn2cc(C(N)Cc3ccccc3)nn2)O[C@@H]5Cn2cc(C(N)Cc3ccccc3)nn2)O[C@@H]4Cn2cc(C(N)Cc3ccccc3)nn2)nn1 (some centres not stated),21 µM,> 41 µM,3%,> 41 µM,4%,21 µM,5%,21 µM,4%,41 µM,> 41 µM,> 41 µM,4%,21 µM,6%,5 µM,-0.67
O[C@@H]1[C@@H](O)[C@H]2O[C@H]3[C@H](O)[C@@H](O)[C@@H](O[C@H]4[C@H](O)[C@@H](O)[C@@H](O[C@H]5[C@H](O)[C@@H](O)[C@@H](O[C@H]6[C@H](O)[C@@H](O)[C@@H](O[C@H]7[C@H](O)[C@@H](O)[C@@H](O[C@H]8[C@H](O)[C@@H](O)[C@@H](O[C@@H]1[C@@H](Cn1cc(CNCCc9ccccc9)nn1)O2)O[C@@H]8Cn1cc(CNCCc2ccccc2)nn1)O[C@@H]7Cn1cc(CNCCc2ccccc2)nn1)O[C@@H]6Cn1cc(CNCCc2ccccc2)nn1)O[C@@H]5Cn1cc(CNCCc2ccccc2)nn1)O[C@@H]4Cn1cc(CNCCc2ccccc2)nn1)O[C@@H]3Cn1cc(CNCCc2ccccc2)nn1,10 µM,40 µM,7%,10 µM,3%,3 to 5 µM,3%,20 µM,23%,20 µM,40 µM,10 µM,40%,10 µM,12%,3 µM,-0.13
